{"source": "the RNAGym collection of RNA variant scans (doi:10.1126/science.aae0568)", "parents": {"B1": {"name": "tRNA (parent)", "chain": "GUUCCGUUGGCGUAAUGGUAACGCGUCUCCCUCCUAAGGAGAAGACUGCGGGUUCGAGUCCCGUACGGAACG"}}, "note": "Variants at the floor of the assay were thinned out.", "data": [{"variants_of": "B1", "test": "yeast fitness relative to wild type (ratio to wild type); higher = fitter; tRNA-Arg(CCU), competitive growth, 37 C, YPD", "procedure,_shortened": "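The tRNA-Arg(CCU) gene variants were made by chemical synthesis with a 3% per-site mutation rate at 69 sites and inserted at the native genomic locus of Saccharomyces cerevisiae. After pooling, the strains were competed in YPD at 37°C for 24 hours in six parallel replicates. Gene amplicons from the start population and each end population were read by 100-nucleotide paired-end sequencing, and Darwinian fitness relative to wild type was taken from genotype frequency changes. Genotypes needed ≥ 100 starting reads, and estimates < 0.5 were set to 0.5.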", "values": [{"variant": "U13A G58C C60U C66G", "yeast fitness": 0.574}, {"variant": "U13A G67A", "yeast fitness": 0.9}, {"variant": "U13A G67U", "yeast fitness": 0.727}, {"variant": "U13A G68A", "yeast fitness": 0.864}, {"variant": "U13A G68C", "yeast fitness": 0.762}, {"variant": "U13A U16A C24G C33G C62G", "yeast fitness": "≤ 0.5"}, {"variant": "U13A U16A C31G C33U G38C G58C C66G", "yeast fitness": "≤ 0.5"}, {"variant": "U13A U16A C49A C61U C62G", "yeast fitness": "≤ 0.5"}, {"variant": "U13A U16A C61G", "yeast fitness": "≤ 0.5"}, {"variant": "U13A U16A C61U G63C", "yeast fitness": "≤ 0.5"}, {"variant": "U13A U16A U54A", "yeast fitness": 0.505}, {"variant": "U13A U16C C34A", "yeast fitness": "≤ 0.5"}, {"variant": "U13A U19A", "yeast fitness": 0.828}, {"variant": "U13A U19A C34U A42C A43U", "yeast fitness": "≤ 0.5"}, {"variant": "U13A U19C A20U C29G C33G A37G C49U", "yeast fitness": "≤ 0.5"}, {"variant": "U13A U19C C24G G25A G39C A40C G51C", "yeast fitness": "≤ 0.5"}, {"variant": "U13A U19G C49U", "yeast fitness": 0.625}, {"variant": "U13A U26G C29U", "yeast fitness": "≤ 0.5"}, {"variant": "U13A U26G C30G C49G", "yeast fitness": 0.501}, {"variant": "U13A U28A", "yeast fitness": 0.772}, {"variant": "U13A U28A C30G C46U G56C C61G", "yeast fitness": "≤ 0.5"}, {"variant": "U13A U28A U47G C62U A65U", "yeast fitness": "≤ 0.5"}, {"variant": "U13A U28C A45U", "yeast fitness": 0.702}, {"variant": "U13A U28C A69C", "yeast fitness": 0.76}, {"variant": "U13A U28C C33G G38A U64G", "yeast fitness": "≤ 0.5"}, {"variant": "U13A U28C C55A", "yeast fitness": 0.595}, {"variant": "U13A U28C C60A", "yeast fitness": 0.551}, {"variant": "U13A U28C C60G C66G", "yeast fitness": 0.6}, {"variant": "U13A U28C G41A G44A", "yeast fitness": "≤ 0.5"}, {"variant": "U13A U28C G56A", "yeast fitness": 0.805}, {"variant": "U13A U28C G58C A69U", "yeast fitness": 0.7}, {"variant": "U13A U28C U64A", "yeast fitness": 0.718}, {"variant": "U13A U32A", "yeast fitness": 0.69}, {"variant": "U13A U32A A37U G41A", "yeast fitness": "≤ 0.5"}, {"variant": "U13A U32A C60G", "yeast fitness": "≤ 0.5"}, {"variant": "U13A U32A C62U G63A", "yeast fitness": "≤ 0.5"}, {"variant": "U13A U32C", "yeast fitness": 0.875}, {"variant": "U13A U32C A40C G67A", "yeast fitness": "≤ 0.5"}, {"variant": "U13A U32C A65G", "yeast fitness": 0.705}, {"variant": "U13A U32C A69U", "yeast fitness": 0.995}, {"variant": "U13A U32C U54G C62U", "yeast fitness": "≤ 0.5"}, {"variant": "U13A U32G A45G A70G", "yeast fitness": "≤ 0.5"}, {"variant": "U13A U35A", "yeast fitness": 0.561}, {"variant": "U13A U35A A40U G41A A42C", "yeast fitness": "≤ 0.5"}, {"variant": "U13A U35C A36C A37U G50C", "yeast fitness": "≤ 0.5"}, {"variant": "U13A U35G", "yeast fitness": 0.688}, {"variant": "U13A U47A", "yeast fitness": 0.872}, {"variant": "U13A U47A C60A", "yeast fitness": 0.58}, {"variant": "U13A U47C", "yeast fitness": 0.774}, {"variant": "U13A U53C U59A U64A A70C", "yeast fitness": "≤ 0.5"}, {"variant": "U13A U54A", "yeast fitness": 0.622}, {"variant": "U13A U54A A69U", "yeast fitness": 0.529}, {"variant": "U13A U54C C55U C62U G68C", "yeast fitness": 0.686}, {"variant": "U13A U54C C62U", "yeast fitness": 0.679}, {"variant": "U13A U54C C62U G68C", "yeast fitness": "≤ 0.5"}, {"variant": "U13A U59A U64A A70C", "yeast fitness": 0.511}, {"variant": "U13A U64A", "yeast fitness": 0.832}, {"variant": "U13A U64C", "yeast fitness": 0.922}, {"variant": "U13C A14C C34U G38C G51A A57C C66U", "yeast fitness": "≤ 0.5"}, {"variant": "U13C A14C C60U C62U U64A", "yeast fitness": "≤ 0.5"}, {"variant": "U13C A14C U64C A65C", "yeast fitness": "≤ 0.5"}, {"variant": "U13C A14G A42C C62G", "yeast fitness": "≤ 0.5"}, {"variant": "U13C A14G C24G", "yeast fitness": "≤ 0.5"}, {"variant": "U13C A14G C31U", "yeast fitness": 0.824}, {"variant": "U13C A14G G56C", "yeast fitness": "≤ 0.5"}, {"variant": "U13C A14U A36U G38A A43U G67A", "yeast fitness": "≤ 0.5"}, {"variant": "U13C A14U C46U G48A C55U G68U", "yeast fitness": "≤ 0.5"}, {"variant": "U13C A14U G41C", "yeast fitness": 0.603}, {"variant": "U13C A14U G41C G48C", "yeast fitness": "≤ 0.5"}, {"variant": "U13C A15C C46G", "yeast fitness": "≤ 0.5"}, {"variant": "U13C A15G A43U", "yeast fitness": 0.752}, {"variant": "U13C A15G A65C", "yeast fitness": 0.583}, {"variant": "U13C A15G C22G", "yeast fitness": 0.571}, {"variant": "U13C A15G C30A C62G", "yeast fitness": "≤ 0.5"}, {"variant": "U13C A15U C46A A65C", "yeast fitness": "≤ 0.5"}, {"variant": "U13C A15U C61U A65C", "yeast fitness": "≤ 0.5"}, {"variant": "U13C A15U U16A U19A", "yeast fitness": "≤ 0.5"}, {"variant": "U13C A15U U16A U19A C34U G67A G68C", "yeast fitness": "≤ 0.5"}, {"variant": "U13C A20C A42U", "yeast fitness": 0.558}, {"variant": "U13C A20C A43G", "yeast fitness": 0.684}, {"variant": "U13C A20C G48C A57G", "yeast fitness": "≤ 0.5"}, {"variant": "U13C A20G A37G G58A", "yeast fitness": "≤ 0.5"}, {"variant": "U13C A20G C46U", "yeast fitness": 0.66}, {"variant": "U13C A20G C46U U47A A70U", "yeast fitness": "≤ 0.5"}]}]}
